Assay results reported in ChEMBL document CHEMBL3297654, “Synthesis, antimicrobial and cytotoxic activities, and structure-activity relationships of gypsogenin derivatives against human cancer cells” (Eur J Med Chem, 2014).
≈ marks a conversion by molar mass, not a printed value. Calls of active or inactive are those of the source. The calls are words filed in the database; no cut-off is given here.

Tests used:
Bacillus subtilis [1] = test: Antimicrobial activity against Bacillus subtilis ATCC 6633 assessed as zone of inhibition at 30 uL for 24 hrs at 30 degC by disk diffusion test; format: functional
Method in brief: (§1)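 Agar well diffusion on Mueller Hinton agar seeded with 0.1 mL broth culture (18–24 h), adjusted to 0.5 McFarland (about 1×10^8 bacteria or 1×10^6 yeast cells/mL). A 6 mm well is filled with 30 µL of compound from a fresh 1000 µg/mL DMSO stock. Plates are held at 30 °C for 24 h and inhibition zone diameter is read in mm.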

Salmonella typhimurium = test: Antimicrobial activity against Salmonella typhimurium ATCC 14028 assessed as zone of inhibition at 30 uL for 24 hrs at 37 degC by disk diffusion test; format: functional, organism-based; settings: Salmonella enterica subsp. enterica serovar Typhimurium
Method in brief: (§2)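 Compound (30 µL of a fresh 1000 µg/mL DMSO stock) goes into a 6 mm well cut in Mueller Hinton agar inoculated with 0.1 mL broth culture adjusted to 0.5 McFarland (about 1×10^8 cells/mL). Plates are incubated 24 h at 37 °C, then zone of inhibition diameter is measured in mm.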

Bacillus cereus [2] = test: Antimicrobial activity against Bacillus cereus ATCC 11778 assessed as zone of inhibition at 30 uL for 24 hrs at 30 degC by disk diffusion test; format: functional; method in brief: as §1
HeLa [3] = test: Antiproliferative activity against human HeLa cells after 24 and 72 hrs by MTT assay; format: functional, cell-based
Method in brief: (§3)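 ATCC human cell lines are kept in RPMI, DMEM or McCoy's 5A with 10–15% heat-inactivated FCS at 37 °C and 5% CO2. They are seeded at 1×10^4–1×10^5 cells/mL in 48-well plates and exposed to 0.5, 10, 20 or 40 µM. Viability is read by MTT (590 nm) at 24 and 72 h. Growth is expressed relative to untreated cells and IC50 is fitted, in triplicate.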

Caco-2 [4] = test: Induction of necrosis in human Caco2 cells at 20 uM after 48 hrs by Hoechst 33258/propidium iodide staining based phase contrast microscopic analysis; format: functional
Method in brief: (§4)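 Cells in 48-well plates treated with 0.5, 10, 20 or 40 µM for 24 and 48 h. Values are read at 48 h, 20 µM for test agents and 0.5 µM for controls. Staining is Hoechst 33258/propidium iodide double staining with fluorescence microscopy. Blue nuclei are viable or early-to-mid apoptotic, and pink nuclei are late apoptotic or necrotic. Apoptosis and necrosis are scored from chromatin condensation as % of cells. Cells are grown at 37 °C in 5% CO2 in RPMI, DMEM or McCoy's 5A with 10–15% heat-inactivated FCS.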

Staphylococcus aureus = test: Antimicrobial activity against Staphylococcus aureus ATCC 25923 assessed as zone of inhibition at 30 uL for 24 hrs at 37 degC by disk diffusion test; format: functional, organism-based; method in brief: as §2
HeLa [5] = test: Induction of apoptosis in human HeLa cells at 20 uM after 48 hrs by Hoechst 33258/propidium iodide staining based phase contrast microscopic analysis; format: functional; method in brief: as §4
HeLa [6] = test: Induction of necrosis in human HeLa cells at 20 uM after 48 hrs by Hoechst 33258/propidium iodide staining based phase contrast microscopic analysis; format: functional; method in brief: as §4
Candida albicans = test: Antimicrobial activity against Candida albicans ATCC 10231 assessed as zone of inhibition at 30 uL for 24 hrs at 30 degC by disk diffusion test; format: functional, organism-based; method in brief: as §1
[7] = system: Staphylococcus epidermidis; test: Antimicrobial activity against Staphylococcus epidermidis ATCC 12228 assessed as zone of inhibition at 30 uL for 24 hrs at 37 degC by disk diffusion test; format: functional, organism-based; method in brief: as §2
HL-60 [8] = test: Antiproliferative activity against human HL60 cells after 24 and 72 hrs by MTT assay; format: functional, cell-based; method in brief: as §3
MCF7 [9] = test: Antiproliferative activity against human MCF7 cells after 24 and 72 hrs by MTT assay; format: functional, cell-based; method in brief: as §3
Pseudomonas aeruginosa = test: Antimicrobial activity against Pseudomonas aeruginosa ATCC 35032 assessed as zone of inhibition at 30 uL for 24 hrs at 37 degC by disk diffusion test; format: functional, organism-based; method in brief: as §2
HT-29 [10] = test: Induction of apoptosis in human HT-29 cells at 20 uM after 48 hrs by Hoechst 33258/propidium iodide staining based phase contrast microscopic analysis; format: functional; method in brief: as §4
Klebsiella pneumoniae = test: Antimicrobial activity against Klebsiella pneumoniae ATCC 13882 assessed as zone of inhibition at 30 uL for 24 hrs at 37 degC by disk diffusion test; format: functional, organism-based; method in brief: as §2
Nakaseomyces glabratus = test: Antimicrobial activity against Candida glabrata assessed as zone of inhibition at 30 uL for 24 hrs at 30 degC by disk diffusion test; format: functional, organism-based; method in brief: as §1
Bacillus thuringiensis [11] = test: Antimicrobial activity against Bacillus thuringiensis assessed as zone of inhibition at 30 uL for 24 hrs at 30 degC by disk diffusion test; format: functional; method in brief: as §1
Bacillus cereus [12] = test: Antimicrobial activity against Bacillus cereus ATCC 11778 for 24 hrs by microdillution method; format: functional; settings: ATCC 11778, 24 h
Method in brief: (§5)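 Broth microdilution. Compound is dissolved in DMSO (2 mg/mL) and diluted in Mueller Hinton broth as two-fold serial dilutions from 256 to 0.125 µg/mL. Bacteria are pre-grown in nutrient broth at 30 °C, and the final inoculum is about 10^6 cfu/mL. Tests are incubated 37 °C for 24 h. MIC is the lowest concentration giving complete inhibition. Streptomycin is the positive control.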

Candida tropicalis = test: Antimicrobial activity against Candida tropicalis assessed as zone of inhibition at 30 uL for 24 hrs at 30 degC by disk diffusion test; format: functional, organism-based; method in brief: as §1
Enterococcus faecalis = test: Antimicrobial activity against Enterococcus faecalis ATCC 29212 assessed as zone of inhibition at 30 uL for 24 hrs at 37 degC by disk diffusion test; format: functional, organism-based; method in brief: as §2
Caco-2 [13] = test: Induction of apoptosis in human Caco2 cells at 20 uM after 48 hrs by Hoechst 33258/propidium iodide staining based phase contrast microscopic analysis; format: functional; method in brief: as §4
MCF7 [14] = test: Induction of necrosis in human MCF7 cells at 20 uM after 48 hrs by Hoechst 33258/propidium iodide staining based phase contrast microscopic analysis; format: functional; method in brief: as §4
HT-29 [15] = test: Induction of necrosis in human HT-29 cells at 20 uM after 48 hrs by Hoechst 33258/propidium iodide staining based phase contrast microscopic analysis; format: functional; method in brief: as §4
[16] = Antiproliferative activity against human Saos2 cells after 24 and 72 hrs by MTT assay; format: functional, cell-based; settings: SAOS-2; method in brief: as §3
MCF7 [17] = test: Induction of apoptosis in human MCF7 cells at 20 uM after 48 hrs by Hoechst 33258/propidium iodide staining based phase contrast microscopic analysis; format: functional; method in brief: as §4
Cyberlindnera jadinii = test: Antimicrobial activity against Candida utilis ATCC 9950 assessed as zone of inhibition at 30 uL for 24 hrs at 30 degC by disk diffusion test; format: functional, organism-based; method in brief: as §1
SAOS-2 [18] = test: Induction of necrosis in human Saos2 cells at 20 uM after 48 hrs by Hoechst 33258/propidium iodide staining based […] microscopic analysis; format: functional; method in brief: as §4
HL-60 [19] = test: Induction of necrosis in human HL60 cells at 20 uM after 48 hrs by Hoechst 33258/propidium iodide staining based phase contrast microscopic analysis; format: functional; method in brief: as §4
Caco-2 [20] = test: Antiproliferative activity against human Caco2 cells after 24 and 72 hrs by MTT assay; format: functional, cell-based; method in brief: as §3
HL-60 [21] = test: Induction of apoptosis in human HL60 cells at 20 uM after 48 hrs by Hoechst 33258/propidium iodide staining based phase contrast microscopic analysis; format: functional; method in brief: as §4
Escherichia coli = test: Antimicrobial activity against Escherichia coli ATCC 25922 assessed as zone of inhibition at 30 uL for 24 hrs at 37 degC by disk diffusion test; format: functional, organism-based; method in brief: as §2
HT-29 [22] = test: Antiproliferative activity against human HT-29 cells after 24 and 72 hrs by MTT assay; format: functional, cell-based; method in brief: as §3
Saccharomyces cerevisiae = test: Antimicrobial activity against Saccharomyces cerevisiae ATCC 9763 assessed as zone of inhibition at 30 uL for 24 hrs at 30 degC by disk diffusion test; format: functional, organism-based; method in brief: as §1
Bacillus thuringiensis [23] = test: Antimicrobial activity against Bacillus thuringiensis for 24 hrs by microdillution method; format: functional; method in brief: as §5
Bacillus subtilis [24] = test: Antimicrobial activity against Bacillus subtilis ATCC 6633 for 24 hrs by microdillution method; format: functional; settings: ATCC 6633, 24 h; method in brief: as §5
Proteus vulgaris = test: Antimicrobial activity against Proteus vulgaris ATCC 33420 assessed as zone of inhibition at 30 uL for 24 hrs at 37 degC by disk diffusion test; format: functional, organism-based; method in brief: as §2
SAOS-2 [25] = test: Induction of apoptosis in human Saos2 cells at 20 uM after 48 hrs by Hoechst 33258/propidium iodide staining based phase contrast microscopic analysis; format: functional; method in brief: as §4
Micrococcus luteus = test: Antimicrobial activity against Micrococcus luteus ATCC 9341 assessed as zone of inhibition at 30 uL for 24 hrs at 30 degC by disk diffusion test; format: functional, organism-based; method in brief: as §1

SMILES	diameter of the inhibition zone (DIZ) (Bacillus subtilis [1]) [mm]	diameter of the inhibition zone (DIZ) (Salmonella typhimurium)	diameter of the inhibition zone (DIZ) (Bacillus cereus [2]) [mm]	IC50 (HeLa [3]) [µM]	Activity (Caco-2 [4]) [%]	diameter of the inhibition zone (DIZ) (Staphylococcus aureus)	Activity (HeLa [5]) [%]	Activity (HeLa [6]) [%]	diameter of the inhibition zone (DIZ) (Candida albicans)	diameter of the inhibition zone (DIZ) [7]	IC50 (HL-60 [8]) [µM]	IC50 (MCF7 [9]) [µM]	diameter of the inhibition zone (DIZ) (Pseudomonas aeruginosa)	Activity (HT-29 [10]) [%]	diameter of the inhibition zone (DIZ) (Klebsiella pneumoniae)	diameter of the inhibition zone (DIZ) (Nakaseomyces glabratus)	diameter of the inhibition zone (DIZ) (Bacillus thuringiensis [11]) [mm]	MIC (Bacillus cereus [12]) [µg/mL]	diameter of the inhibition zone (DIZ) (Candida tropicalis)	diameter of the inhibition zone (DIZ) (Enterococcus faecalis)	also measured
CC1(C)CC[C@]2(C(=O)O)CC[C@]3(C)C(=CC[C@@H]4[C@@]5(C)CC[C@H](O)[C@@](C)(/C=N/O)[C@@H]5CC[C@]43C)[C@@H]2C1	11	inactive	9	8.71	3	inactive	26	3	inactive	inactive	3.9	7.5	inactive	27	inactive	inactive	10	128 (≈ 264 µM)	inactive	inactive	Activity (Caco-2 [13]): 23%; Activity (MCF7 [14]): 4%; Activity (HT-29 [15]): 0.7%; IC50 [16]: 7.93 µM; Activity (MCF7 [17]): 26%; diameter of the inhibition zone (DIZ) (Cyberlindnera jadinii): inactive; Activity (SAOS-2 [18]): 3%; Activity (HL-60 [19]): 3%; IC50 (Caco-2 [20]): 28.1 µM; Activity (HL-60 [21]): 30%; diameter of the inhibition zone (DIZ) (Escherichia coli): inactive; IC50 (HT-29 [22]): 10.9 µM; diameter of the inhibition zone (DIZ) (Saccharomyces cerevisiae): inactive; MIC (Bacillus thuringiensis [23]): 128 µg/mL (≈ 264 µM); MIC (Bacillus subtilis [24]): 64 µg/mL (≈ 132 µM); diameter of the inhibition zone (DIZ) (Proteus vulgaris): inactive; Activity (SAOS-2 [25]): 27%; diameter of the inhibition zone (DIZ) (Micrococcus luteus): inactive
CC1(C)CC[C@]2(C(=O)O)CC[C@]3(C)C(=CC[C@@H]4[C@@]5(C)CC[C@H](O)[C@@](C)(C=O)[C@@H]5CC[C@]43C)[C@@H]2C1	13	inactive	13	22.5	0	inactive	29	0	inactive	inactive	10.4	9.02	inactive	21	inactive	inactive	13	32 (≈ 68 µM)	inactive	inactive	Activity (Caco-2 [13]): 20%; Activity (MCF7 [14]): 4%; Activity (HT-29 [15]): 2%; IC50 [16]: 7.85 µM; Activity (MCF7 [17]): 30%; diameter of the inhibition zone (DIZ) (Cyberlindnera jadinii): inactive; Activity (SAOS-2 [18]): 2%; Activity (HL-60 [19]): 4%; IC50 (Caco-2 [20]): 16.7 µM; Activity (HL-60 [21]): 33%; diameter of the inhibition zone (DIZ) (Escherichia coli): inactive; IC50 (HT-29 [22]): 11.9 µM; diameter of the inhibition zone (DIZ) (Saccharomyces cerevisiae): inactive; MIC (Bacillus thuringiensis [23]): 32 µg/mL (≈ 68 µM); MIC (Bacillus subtilis [24]): 32 µg/mL (≈ 68 µM); diameter of the inhibition zone (DIZ) (Proteus vulgaris): inactive; Activity (SAOS-2 [25]): 36%; diameter of the inhibition zone (DIZ) (Micrococcus luteus): inactive
